Results published in ChEMBL document CHEMBL4411297, “Discovery, synthesis and anti-atherosclerotic activities of a novel selective sphingomyelin synthase 2 inhibitor” (Eur J Med Chem, 2019).

How the values were obtained:
[1] = AUC (0 to 8 hrs) in C57BL/6J mouse at 100 mg/kg/day, ig by HPLC-MS/MS analysis; format: ADME, organism-based; parameters: dose 100 mg/kg/day, time < 8 hr, route intragastric; conditions: in vivo, po
In short: (§1)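 Male C57BL/6J mice, six to eight weeks old, about 20 g, fasted 12 h with free water. Given a single intragastric dose of 25, 50 or 100 mg/kg in 10% DMSO/30% PEG-100/0.9% NaCl. Blood taken retro-orbitally at 5 min to 8 h. Plasma protein-precipitated with methanol plus internal standard, then HPLC-MS/MS on a C18 column. Noncompartmental analysis, n = 6.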

[2] = Half life in C57BL/6J mouse at 50 mg/kg/day, ig by HPLC-MS/MS analysis; format: ADME, organism-based; conditions: in vivo, po; in short: as §1
[3] = Apparent oral clearance in C57BL/6J mouse at 50 mg/kg/day, ig by HPLC-MS/MS analysis; format: ADME, organism-based; conditions: in vivo; in short: as §1
[4] = MRT (0 to 8 hrs) in C57BL/6J mouse at 50 mg/kg/day, ig by HPLC-MS/MS analysis; format: ADME, organism-based; conditions: in vivo, po
In short: (§2)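 Male C57BL/6J mice (6–8 weeks, ~20 g), fasted 12 h, given a single intragastric dose of 25, 50 or 100 mg/kg in 10% DMSO/30% PEG/0.9% NaCl. Retro-orbital blood at 5 min to 8 h; plasma protein-precipitated with methanol plus internal standard, assayed by LC-MS/MS; noncompartmental analysis. Mean ± SD, n = 6.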

[5] = Cmax in C57BL/6J mouse at 25 mg/kg/day, ig by HPLC-MS/MS analysis; format: ADME, organism-based; parameters: dose 25 mg/kg/day, route intragastric; conditions: in vivo, po; in short: as §1
[6] = Apparent volume of distribution during terminal phase in C57BL/6J mouse at 25 mg/kg/day, ig by HPLC-MS/MS analysis; format: ADME, organism-based; conditions: in vivo, po, read-out: Vz/F; in short: as §1
[7] = MRT (0 to 8 hrs) in C57BL/6J mouse at 25 mg/kg/day, ig by HPLC-MS/MS analysis; format: ADME, organism-based; conditions: in vivo, po; in short: as §2
[8] = test system: Mus musculus; assay: Effect on body weight in apoE knockout mouse fed with western-type diet at 12.5 to 40 mg/kg/day, ig for 7 weeks; format: ADME, organism-based; conditions: in vivo, po, 1176 h
In short: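 ApoE KO mice on Western-type diet, dosed by gavage daily at 12.5 or 40 mg/kg for 7 weeks. Body weight recorded weekly throughout dosing and compared with vehicle, 10 mice per group.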

[9] = test system: Mus musculus; assay: Anti-atherosclerotic activity in apoE knockout mouse fed with western-type diet assessed as reduction in liver SMS activity at 40 mg/kg/day, ig for 7 weeks relative to control; format: functional; parameters: scale not given: the % may be the effect or the level left
In short: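 ApoE KO mice on Western-type diet, dosed by gavage at 12.5 or 40 mg/kg/day for 7 weeks, n = 10. Liver homogenized at 200 mg/ml in 50 mM Tris-HCl pH 7.4, 1 mM EDTA, 250 mM sucrose. C6-NBD-ceramide and DMPC added, incubated at 37 °C, quenched with ethanol. Product read by TLC or HPLC, relative to vehicle.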

[10] = test system: Mus musculus; assay: Anti-atherosclerotic activity in apoE knockout mouse fed with western-type diet assessed as reduction in lymphocyte count at 12.5 mg/kg/day, ig for 7 weeks by flow cytometric analysis relative to control; format: functional; parameters: scale not given: the % may be the effect or the level left
In short: (§3)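 ApoE KO mice started at 8 weeks old on Western-type diet for 6 weeks. Then dosed by gavage daily with vehicle, 12.5 or 40 mg/kg for 7 weeks with the diet continued, 10 mice per group. Blood single-cell suspensions stained with antibodies in PBS and analysed by flow cytometry. Mean ± SD, n = 5.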

[11] = test system: Mus musculus; assay: Anti-atherosclerotic activity in apoE knockout mouse fed with western-type diet assessed as reduction in monocyte count at 12.5 mg/kg/day, ig for 7 weeks by flow cytometric analysis relative to control; format: functional; parameters: scale not given: the % may be the effect or the level left; in short: as §3
[12] = test system: Mus musculus; assay: Anti-atherosclerotic activity in apoE knockout mouse fed with western-type diet assessed as reduction in CD11b+/Ly6C++/Ly6G+ dendritic cells at 12.5 mg/kg/day, ig for 7 weeks by flow cytometric analysis relative to control; format: functional; parameters: scale not given: the % may be the effect or the level left; in short: as §3
[13] = test system: Mus musculus; assay: Anti-atherosclerotic activity in apoE knockout mouse fed with western-type diet assessed as reduction in lesions in whole aorta at 40 mg/kg/day, ig for 7 weeks by oil-red O staining-based assay relative to control; format: functional; parameters: scale not given: the % may be the effect or the level left
In short: (§4)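 ApoE KO mice fed Western-type diet, then given 12.5 or 40 mg/kg/day by gavage in 30% PEG-400/10% DMSO/0.9% NaCl for 7 weeks. Aortic root: H&E-stained 4 µm sections, mean lesion area from 6 sections per animal. Whole aorta: en face Oil Red O staining, percentage of area stained. Compared with vehicle, n = 10.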

[14] = test system: Mus musculus; assay: Anti-atherosclerotic activity in apoE knockout mouse fed with western-type diet assessed as reduction in lesions in proximal aorta at 40 mg/kg/day, ig for 7 weeks by hematoxylin and eosin staining-based assay relative to control; format: functional; parameters: scale not given: the % may be the effect or the level left; in short: as §4
[15] = target: T1, Phosphatidylcholine:ceramide cholinephosphotransferase 2 (Mus musculus) (UniProt Q9D4B1); assay: Inhibition of SMS2 in C57BL/6J mouse bone marrow derived macrophages after 17 hrs
T1 sequence (whole entry): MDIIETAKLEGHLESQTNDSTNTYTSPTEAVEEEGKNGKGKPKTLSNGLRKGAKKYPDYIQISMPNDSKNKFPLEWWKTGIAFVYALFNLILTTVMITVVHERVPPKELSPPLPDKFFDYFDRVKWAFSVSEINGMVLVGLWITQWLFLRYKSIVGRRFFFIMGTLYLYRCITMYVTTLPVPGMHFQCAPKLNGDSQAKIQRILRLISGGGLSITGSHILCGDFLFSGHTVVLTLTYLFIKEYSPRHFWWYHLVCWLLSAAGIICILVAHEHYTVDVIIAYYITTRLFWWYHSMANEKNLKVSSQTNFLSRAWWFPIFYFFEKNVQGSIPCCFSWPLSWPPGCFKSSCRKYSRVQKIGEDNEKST

## CCc1ccccc1COc1ccccc1C(=O)Nc1cccnc1
[1]
  AUC at 8 h: 13.2 µg·h/mL
[2]
  half-life: 1.83 h
[3]
  CL/F: 180 mL/min
[4]
  MRT: 1.66 h
[5]
  Cmax: 2.53 µg/mL
[6]
  Vd/F: 51.4 L
[7]
  MRT: 1.9 h
[8]
  Activity: Non-Toxic
[9]
  Activity: 39%
[10]
  Activity: 21%
[11]
  Activity: 51%
[12]
  Activity: 16%
[13]
  Activity: 41%
[14]
  Activity: 50%
[15]
  inhibition: Dose-dependent effect
